In ChEMBL document CHEMBL4033643, “Synthesis and in vitro antitumour activity of crassalactone D, its stereoisomers and novel cinnamic ester derivatives” (Eur J Med Chem, 2017):
The source made the active and inactive calls. The rule behind the calls is not given here.

Legend:
K562 [1] = assay: Cytotoxicity against human K562 cells assessed as reduction in cell viability after 72 hrs by MTT assay; type: functional, cell-based; details: K562, 72 h
K562 [2] = assay: Induction of apoptosis in human K562 cells assessed as gated necrotic cells by Annexin V-FITC/propidium iodide staining based flow cytometry (reference value: 0.24%); type: functional
K562 [3] = assay: Induction of apoptosis in human K562 cells assessed as total necrotic cells by Annexin V-FITC/propidium iodide staining based flow cytometry (reference value: 0.23%); type: functional
K562 [4] = assay: Cell cycle arrest in human K562 cells assessed as total cell levels at S phase at IC50 after 72 hrs by propidium iodide staining based flow cytometry (reference value: 36.49%); type: functional
MDA-MB-231 = assay: Cytotoxicity against human MDA-MB-231 cells assessed as reduction in cell viability after 72 hrs by MTT assay; type: functional, cell-based; details: MDA-MB-231, 72 h
K562 [5] = assay: Induction of apoptosis in human K562 cells assessed as specific necrosis by Annexin V-FITC/propidium iodide staining based flow cytometry; type: functional; parameters: concentration or dose not given beside the values
K562 [6] = assay: Cell cycle arrest in human K562 cells assessed as accumulation at S phase at IC50 after 72 hrs by propidium iodide staining based flow cytometry (reference value: 41.03%); type: functional
K562 [7] = assay: Induction of apoptosis in human K562 cells assessed as gated late apoptotic cells by Annexin V-FITC/propidium iodide staining based flow cytometry (reference value: 0.88%); type: functional
K562 [8] = assay: Cell cycle arrest in human K562 cells assessed as accumulation at G2/M phase at IC50 after 72 hrs by propidium iodide staining based flow cytometry (reference value: 19.01%); type: functional
K562 [9] = assay: Induction of apoptosis in human K562 cells assessed as gated viable cells by Annexin V-FITC/propidium iodide staining based flow cytometry (reference value: 95.78%); type: functional
K562 [10] = assay: Induction of apoptosis in human K562 cells assessed as total viable cells by Annexin V-FITC/propidium iodide staining based flow cytometry (reference value: 92.45%); type: functional
K562 [11] = assay: Cell cycle arrest in human K562 cells assessed as accumulation at sub G1 phase at IC50 after 72 hrs by propidium iodide staining based flow cytometry (reference value: 1.48%); type: functional
K562 [12] = assay: Induction of apoptosis in human K562 cells assessed as decrease in Bcl-2 expression level by Western blot analysis; type: functional, cell-based
Outline: (§1)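 Western blot of treated K562 cells for Bcl-2, Bax, activated caspase 3 and cleaved PARP (85 kDa fragment). Blots developed by ECL, with band expression quantified by densitometry against an untreated control sample.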

HeLa = assay: Cytotoxicity against human HeLa cells assessed as reduction in cell viability after 72 hrs by MTT assay; type: functional, cell-based
MCF7 = assay: Cytotoxicity against human MCF7 cells assessed as reduction in cell viability after 72 hrs by MTT assay; type: functional, cell-based; details: MCF7, 72 h
K562 [13] = assay: Induction of apoptosis in human K562 cells assessed as total late apoptotic cells by Annexin V-FITC/propidium iodide staining based flow cytometry (reference value: 0.77%); type: functional
K562 [14] = assay: Induction of apoptosis in human K562 cells assessed as gated early apoptotic cells by Annexin V-FITC/propidium iodide staining based flow cytometry (reference value: 3.18%); type: functional
HL-60 = assay: Cytotoxicity against human HL60 cells assessed as reduction in cell viability after 72 hrs by MTT assay; type: functional, cell-based; details: HL-60, 72 h
K562 [15] = assay: Cell cycle arrest in human K562 cells assessed as accumulation at G0/G1 phase at IC50 after 72 hrs by propidium iodide staining based flow cytometry (reference value: 38.48%); type: functional
K562 [16] = assay: Induction of apoptosis in human K562 cells assessed as total early apoptotic cells by Annexin V-FITC/propidium iodide staining based flow cytometry (reference value: 3.07%); type: functional
Raji = assay: Cytotoxicity against human Raji cells assessed as reduction in cell viability after 72 hrs by MTT assay; type: functional, cell-based
K562 [17] = assay: Cell cycle arrest in human K562 cells assessed as total cell levels at G2/M phase at IC50 after 72 hrs by propidium iodide staining based flow cytometry (reference value: 14.31%); type: functional
K562 [18] = assay: Cell cycle arrest in human K562 cells assessed as total cell levels at G0/G1 phase at IC50 after 72 hrs by propidium iodide staining based flow cytometry (reference value: 39.97%); type: functional
A549 = assay: Cytotoxicity against human A549 cells assessed as reduction in cell viability after 72 hrs by MTT assay; type: functional, cell-based; details: A549, 72 h
K562 [19] = assay: Induction of apoptosis in human K562 cells assessed as increase in Bax expression level by Western blot analysis; type: functional, cell-based; outline: as §1
K562 [20] = assay: Induction of apoptosis in human K562 cells assessed as specific apoptosis by Annexin V-FITC/propidium iodide staining based flow cytometry; type: functional; parameters: concentration or dose not given beside the values
MRC5 = assay: Cytotoxicity against human MRC5 cells assessed as reduction in cell viability after 72 hrs by MTT assay; type: cell-based; details: MRC5, 72 h
K562 [21] = assay: Cell cycle arrest in human K562 cells assessed as total cell levels at M4 phase at IC50 after 72 hrs by propidium iodide staining based flow cytometry (reference value: 0.50%); type: functional
Jurkat = assay: Cytotoxicity against human Jurkat cells assessed as reduction in cell viability after 72 hrs by MTT assay; type: functional, cell-based

Row | Structure (SMILES) | IC50 (K562 [1]) [µM] | Activity (K562 [2]) [%] | Activity (K562 [3]) [%] | Activity (K562 [4]) [%] | IC50 (MDA-MB-231) [µM] | Activity (K562 [5]) [%] | Activity (K562 [6]) [%] | Activity (K562 [7]) [%] | Activity (K562 [8]) [%] | Activity (K562 [9]) [%] | Activity (K562 [10]) [%] | Activity (K562 [11]) [%] | Activity (K562 [12]) | IC50 (HeLa) [µM] | IC50 (MCF7) [µM] | Activity (K562 [13]) [%] | Activity (K562 [14]) [%] | IC50 (HL-60) [µM] | Activity (K562 [15]) [%] | Activity (K562 [16]) [%] | other results
1 | COc1ccc(/C=C/C(=O)O[C@H]2C[C@]3(C=CC(=O)O3)O[C@H]2c2ccccc2)cc1 | 12.8 | 0.37 | 0.36 | 24.97 | 2.64 | 3.76 | 27.14 | 0.78 | 27.85 | 93.46 | 91.39 | 3.41 | inactive | 12.8 | 11.2 | 0.76 | 5.39 | 8.67 | 41.6 | 5.27 | IC50 (Raji): 8.69 µM; Activity (K562 [17]): 25.02%; Activity (K562 [18]): 37.38%; IC50 (A549): 1.58 µM; Activity (K562 [19]): Active; Activity (K562 [20]): 2.28%; IC50 (MRC5): > 100 µM; Activity (K562 [21]): 3.06%; IC50 (Jurkat): 14.2 µM
2 | O=C1C=C[C@@]2(C[C@H](O)[C@H](c3ccccc3)O2)O1 | 0.54 | 4.62 | 1.15 | 50.77 | > 100 | 0.67 | 52.34 | 7.48 | 17.58 | 81.75 | 20.34 | 1.1 | Active | 4.61 | 1.97 | 1.86 | 6.15 | 0.19 | 28.98 | 1.53 | IC50 (Raji): 2.69 µM; Activity (K562 [17]): 13.99%; Activity (K562 [18]): 15.11%; IC50 (A549): 31.4 µM; Activity (K562 [19]): Active; Activity (K562 [20]): 10.05%; IC50 (MRC5): > 100 µM; Activity (K562 [21]): 0.87%; IC50 (Jurkat): 0.96 µM
3 | O=C1C=C[C@@]2(C[C@H](OC(=O)/C=C/c3ccc([N+](=O)[O-])cc3)[C@@H](c3ccccc3)O2)O1 | 7.45 | 1.89 | 1.64 | 34.91 | > 100 | 2.18 | 38.08 | 2.23 | 25.14 | 84.01 | 73.05 | 2.93 | inactive | 9.45 | 12.5 | 1.94 | 11.87 | 1.32 | 33.85 | 10.32 | IC50 (Raji): > 100 µM; Activity (K562 [17]): 22.88%; Activity (K562 [18]): 31.72%; IC50 (A549): 56.2 µM; Activity (K562 [19]): Active; Activity (K562 [20]): 10.54%; IC50 (MRC5): > 100 µM; Activity (K562 [21]): 2.67%; IC50 (Jurkat): 86.5 µM
4 | COc1ccc(/C=C/C(=O)O[C@H]2C[C@]3(C=CC(=O)O3)O[C@@H]2c2ccccc2)cc1 | 2.12 | 0.27 | 0.2 | 32.71 | > 100 | 3.86 | 41.08 | 2.92 | 34.45 | 59.39 | 44.16 | 3.39 | inactive | 3.34 | 3.14 | 2.17 | 37.43 | 8.67 | 21.08 | 27.83 | IC50 (Raji): 89.7 µM; Activity (K562 [17]): 27.1%; Activity (K562 [18]): 16.74%; IC50 (A549): 33.6 µM; Activity (K562 [19]): Active; Activity (K562 [20]): 37.78%; IC50 (MRC5): > 100 µM; Activity (K562 [21]): 2.67%; IC50 (Jurkat): 58.1 µM
5 | O=C1C=C[C@@]2(C[C@H](OC(=O)/C=C/c3ccccc3)[C@@H](c3ccccc3)O2)O1 | 20.5 | 0.03 | 0.02 | 13.85 | 3.45 | 4.12 | 14.63 | 4.67 | 5.34 | 12.84 | 2.12 | 56.93 | Active | 0.58 | 0.58 | 3.48 | 82.46 | 5.61 | 23.1 | 68.98 | IC50 (Raji): 2.38 µM; Activity (K562 [17]): 5.03%; Activity (K562 [18]): 21.87%; IC50 (A549): 28.1 µM; Activity (K562 [19]): Active; Activity (K562 [20]): 86.01%; IC50 (MRC5): > 100 µM; Activity (K562 [21]): 54.83%; IC50 (Jurkat): 87.6 µM
